From PubChem BioAssay
Compounds with a hit are over-represented: about 2.2% of the library has one in this group of screens.
Arbovirus anti = antivirals against arbovirus infection; actives 0.37% (n = 200,000); arbovirus infection cell-based antiviral screen; inhibition, % at 10 µM; AID 1251; in the data active = inhibition above about 30%
DTT redox prof = compounds producing H2O2 with reducing agent – biochemical, NIH compound library profiling, artefact control for MLSCN library redox annotation, primary screen; DTT-dependent redox cycling H2O2, phenol red/HRP absorbance; 100% = 100 µM peroxide control, 0% = buffer; activation, % at 10 µM; actives 0.03% (n = 200,000);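 active = activation of at least 50% relative to the plate's high and low controls in the primary single-dose screen; inactive = activation below 50%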;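 also: compound incubated with DTT at 0.8 mM final as the reducing agent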
p97 ATPase inh = blocks human p97 ATPase activity | inhibition, % at 8 µM | recombinant p97 ATPase, Kinase-Glo ATP luminescence, 3 h | actives 0.42% (n = 220,000); in the data active = inhibition above about 15%
Wee1 stabilizer = blocks degradation of human Wee1 kinase; P30291; HeLa Luc-Wee1K328M stability, luciferase luminescence; 100% = proteasome inhibitor MG132 effect; reporter increase, % at 5 µM; actives 1.2% (n = 220,000); AID 1321;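 active = activation above the mean of all tested compounds plus 3 SD, set per screening run, cut at about 8.8% in these data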;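 also: cells exposed to compound for 20 h before luminescence read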
Target sequence (P30291 whole entry K328M): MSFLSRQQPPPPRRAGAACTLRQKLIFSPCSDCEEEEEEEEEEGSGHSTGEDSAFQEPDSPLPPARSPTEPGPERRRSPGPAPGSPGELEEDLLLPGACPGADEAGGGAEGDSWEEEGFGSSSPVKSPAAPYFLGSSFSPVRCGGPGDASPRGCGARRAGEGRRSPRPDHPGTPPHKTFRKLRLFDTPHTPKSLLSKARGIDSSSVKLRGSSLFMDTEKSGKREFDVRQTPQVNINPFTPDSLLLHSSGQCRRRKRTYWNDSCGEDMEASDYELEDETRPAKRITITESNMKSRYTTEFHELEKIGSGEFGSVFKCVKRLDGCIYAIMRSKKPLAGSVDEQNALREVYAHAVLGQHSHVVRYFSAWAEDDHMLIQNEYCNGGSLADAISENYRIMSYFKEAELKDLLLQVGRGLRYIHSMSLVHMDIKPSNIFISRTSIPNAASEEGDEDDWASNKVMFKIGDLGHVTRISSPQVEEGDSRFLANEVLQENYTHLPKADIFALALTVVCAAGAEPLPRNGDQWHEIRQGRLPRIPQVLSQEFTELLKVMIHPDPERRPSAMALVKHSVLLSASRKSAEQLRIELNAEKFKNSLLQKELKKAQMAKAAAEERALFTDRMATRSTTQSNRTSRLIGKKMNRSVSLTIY
PKD1 inh = inhibitors of human PKD1 kinase | actives 0.056% (n = 200,000) | inhibition, % (test concentration not listed) | AID 797 | PKD1 kinase fluorescence polarization assay; in the data active = inhibition above about 50%
RBBP9 inh = inhibitors of human serine hydrolase RBBP9; AID 1515; actives 0.2% (n = 220,000); inhibition, % at 7.94 µM; recombinant RBBP9, FP-Rh probe fluorescence polarization;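 active = inhibition above the campaign mean of all tested compounds plus 3 SD, cut at about 14% in these data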
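System: RBBP9 protein / Buffer or medium: Tris/NaCl buffer pH 8.0 with 0.1% Pluronic / Probe or stimulus: Serine-hydrolase probe FP-Rh, 375 nM pre-mixing / Dosing: 7.94 µM single dose, 0.794% DMSO / Times: enzyme-compound preincubation 30 min, then probe labeling 45 min, 25 °C / Technique: fluorescence polarization (mP), excitation 525 nm, emission 598 nm / Replication: singlicate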
Large screens that a line does not name were inactive; ! = a repeat was not active.

CCc1ccc2oc(=O)cc(CN3CCN(c4ccc(F)cc4)CC3)c2c1	Wee1 stabilizer 10.8
O=C(NNc1nc(=O)c2cccnc2s1)c1ccccc1O	none
COc1ccccc1C(=O)Nc1cc(Cl)ccc1O	p97 ATPase inh 15
N/C(=N\c1nc(CSc2nnnn2-c2ccccc2)cc(=O)[nH]1)Nc1ccccc1	none
Cc1ccc(CONC(=O)/N=C/N(C)C)cc1	none
C/C(=N\Nc1ncc(Cl)cc1Cl)c1ccccn1	PKD1 inh 61.4
O=C(Nc1ccccc1)C1Cc2ccccc2CN1C(=O)c1ccco1 (stereo unspecified)	none
Cc1ccc(N2Cc3ccccc3C2=S)cc1	Wee1 stabilizer 10
Cc1ccnc(NC(=O)Nc2ccc(Br)cc2Cl)c1	Wee1 stabilizer 9.5
Cc1cc(C)cc(N(CC(=O)NC2CCCC2)C(=O)C2(C)CC(=O)N=C3C=CC=CN32)c1 (stereo unspecified)	Wee1 stabilizer 10.6
COC(=O)c1ccccc1NC(=O)CN1CCC(NC(=O)c2ccc(C)cc2)CC1	Arbovirus anti 55.5
CC12CCC(C)(c3nc4ccccc4nc31)C2(C)C	none
Cc1ccc(-n2c3c(cc(C(=O)NCc4ccco4)c2=O)C(=O)CC(C)(C)C3)cc1	none
O=C(CSc1nc2nn(-c3ccccc3)c(=O)c-2c2n1CCCCC2)NCCc1ccccc1	Arbovirus anti 31.8
COc1cc(/C=C(\C#N)C(=O)Nc2cccnc2)ccc1OC(C)C	Wee1 stabilizer 11
Cc1ccnc(NC(c2ccccc2O)c2oc(CO)cc(=O)c2O)c1 (stereo unspecified)	none
O=C(Oc1nsnc1N1CCCCC1)N1CCOCC1	Wee1 stabilizer 8.9
O=C(CCn1c(=O)oc2ccccc21)NCCN1CCc2ccccc2C1	none
N#CC1=C(SCC(=O)Nc2cccc3cccnc23)NC(=O)C(C#N)C12CCCCC2 (stereo unspecified)	none
CC(=O)c1sc2nsc(SCCN3CCOCC3)c2c1N	Wee1 stabilizer 9.0 (no result: Arbovirus anti, DTT redox prof, PKD1 inh)
COc1cc2c3c(c1OC)C1(C=CC(=NO)C=C1)CC3N(C(C)=O)CC2 (stereo unspecified)	Wee1 stabilizer 10.4
CC1(C)CC2=C(CO1)C(=S)NC(c1ccccc1)N2CC1CCCO1 (stereo unspecified)	none (no result: Arbovirus anti, DTT redox prof, PKD1 inh)
CCSc1nc2nn(-c3ccccc3)c(=O)c-2c2n1CCCCC2	none
O=C1/C(=C/N(C(=O)c2ccco2)c2ccc(Cl)cc2)Sc2ccccc21	Wee1 stabilizer 9.4
COCCn1c(C)c(C(=O)O)sc1=S	none
CCN1CCCc2cc(CN(CCN3CCOCC3)C(=S)Nc3ccc(OC)c(Cl)c3)ccc21	Wee1 stabilizer 10.2
CCOC(=O)C(CCCCCOc1ccccc1[N+](=O)[O-])C(=O)OCC	none
COc1cc(CN2CCC(C(=O)N3CCN(c4ccccc4F)CC3)CC2)cc(OC)c1O	none
Cc1ccc(Nc2cc(C)nc(-c3ccccc3O)n2)cc1	none
COC(=O)c1c(C)cc(C)n2c1nc1ccccc12	Wee1 stabilizer 9.8
CC(C)Oc1cccc(-c2cc(C(=O)N3CCN(c4ncccn4)CC3)c3ccccc3n2)c1	Wee1 stabilizer 9.3
NC(=O)c1cccnc1OCC(F)(F)F	none (no result: Arbovirus anti, DTT redox prof, PKD1 inh)
COc1ccc(Cl)cc1NC(=O)c1cc(-c2ccccc2O)n[nH]1	Arbovirus anti 70
CC(C)COc1ccc(CNC(=S)N/N=C/c2ccc([N+](=O)[O-])cc2)cc1	Wee1 stabilizer 10
CSc1nc(N)c(C(=O)Nc2ccc([N+](=O)[O-])cc2)s1	none (no result: Arbovirus anti, DTT redox prof, PKD1 inh)
CCCc1cc(=O)[nH]c(SCCCCN2C(=O)c3ccccc3C2=O)n1	PKD1 inh 108.7
CN(/C=C/c1c([N+](=O)[O-])c(=O)n(C)c(=O)n1C)c1ccccc1	Wee1 stabilizer 9.4
O=C(Nc1nnc(SCC(=O)N2CCCCC2)s1)C1CCCCC1	none
O=C(NC(=S)NCCN1CCOCC1)c1ccc(F)cc1	none
c1ccc(CSCc2cn3ccccc3n2)cc1	none
COc1cccc(-c2cc(C(=O)N3CCN(c4ncccn4)CC3)c3ccccc3n2)c1	none
Cc1ccc(-c2csc(NC(=O)C3CC=CCC3C(=O)O)c2C(=O)OC(C)C)cc1 (stereo unspecified)	Arbovirus anti 46.9
CC(C)(C)C(=O)NC(=S)Nc1ccc(F)cc1	none
Cc1nn(-c2ccccc2)c(NC(=O)c2cccs2)c(-c2ccccc2)c1=O	none
CC(=O)N1[C@H](C)C=C[C@]1(Cc1ccccc1)C(=O)O	none
COc1ccc(S(=O)(=O)c2ccc(OC)cc2)cc1	none
O=C(Nc1ccc(C2SCCS2)cc1)c1ccccc1	Wee1 stabilizer 10 (no result: Arbovirus anti, DTT redox prof, PKD1 inh)
COc1cc(/C=C2\SC(N)=NC2=O)ccc1OCC(=O)Nc1ccc(C)cc1	Wee1 stabilizer 8.9
COC(=O)c1ccccc1NC(=O)CN1CCC(n2nnc3cc(F)ccc32)CC1	Arbovirus anti 40.2
COc1ccc(OC)c(NC(=O)c2cc(-c3cc(Cl)ccc3O)n[nH]2)c1	none
Cc1ccc(OCC(=O)Nc2ccc(CN3CCCCC3)cc2)c(C)c1	none
COc1ccccc1OCC(=O)Nc1sc2c(c1C(=O)NCC1CCCO1)CCC2 (stereo unspecified)	none
O=C(C1COc2ccccc2O1)N1CCN(c2ccccc2Cl)CC1 (stereo unspecified)	none
Cc1c(C(N)=O)sc2ncn(CC(=O)NCCc3ccccc3)c(=O)c12	none
N#CC(C#N)=Cc1cc2ccccc2nc1N1CCCCC1	Arbovirus anti 32.0
O=C(O)c1ccccc1Nc1ccc([N+](=O)[O-])cc1	Arbovirus anti 37.1
Cc1ccccc1-c1noc(-c2ccc(Cl)cc2)n1	none
COc1ccc2c3c(cccc13)C(=O)N(O)C2=O	none
O=C1NCCN1C(=O)C12CC3CC(CC(C3)C1)C2	Wee1 stabilizer 9.1
O=C(CCN1C(=O)/C(=C\c2cccs2)SC1=S)NC1=NCCS1	none
O=S(=O)(O)c1ccc(N=Nc2ccccc2)cc1	none (no result: Arbovirus anti, DTT redox prof, PKD1 inh)
O=C(c1cccc2ccccc12)N1CCC(N2CCN(c3ccccc3)CC2)CC1	none
CCOC(=O)C1CSC(CC(=O)Nc2ccc(Cl)cc2)C(=O)N1 (stereo unspecified)	none
COCCSc1nnc(NC(=O)C2CCCCC2)s1	Arbovirus anti 32
COc1ccc(-c2cc(C(F)(F)F)n3nc(C(=O)Nc4c(C)n(C)n(-c5ccccc5)c4=O)cc3n2)cc1	p97 ATPase inh 16.7
CCc1cc(C(=O)O)c(NC(=O)/C=C/c2ccc(OC)cc2)s1	none (no result: Arbovirus anti, DTT redox prof, PKD1 inh)
O=C1c2ccccc2C(Nc2ccc(S(=O)(=O)N3CCCCC3)cc2)N1c1ccccn1 (stereo unspecified)	Arbovirus anti 31.5
C1CCN(c2nc3nonc3nc2N2CCCCC2)CC1	Wee1 stabilizer 10.3
